Series [1] concerns the target T1, Tyrosine-protein kinase JAK3 (Homo sapiens) (UniProt P52333).
T1 sequence (whole entry): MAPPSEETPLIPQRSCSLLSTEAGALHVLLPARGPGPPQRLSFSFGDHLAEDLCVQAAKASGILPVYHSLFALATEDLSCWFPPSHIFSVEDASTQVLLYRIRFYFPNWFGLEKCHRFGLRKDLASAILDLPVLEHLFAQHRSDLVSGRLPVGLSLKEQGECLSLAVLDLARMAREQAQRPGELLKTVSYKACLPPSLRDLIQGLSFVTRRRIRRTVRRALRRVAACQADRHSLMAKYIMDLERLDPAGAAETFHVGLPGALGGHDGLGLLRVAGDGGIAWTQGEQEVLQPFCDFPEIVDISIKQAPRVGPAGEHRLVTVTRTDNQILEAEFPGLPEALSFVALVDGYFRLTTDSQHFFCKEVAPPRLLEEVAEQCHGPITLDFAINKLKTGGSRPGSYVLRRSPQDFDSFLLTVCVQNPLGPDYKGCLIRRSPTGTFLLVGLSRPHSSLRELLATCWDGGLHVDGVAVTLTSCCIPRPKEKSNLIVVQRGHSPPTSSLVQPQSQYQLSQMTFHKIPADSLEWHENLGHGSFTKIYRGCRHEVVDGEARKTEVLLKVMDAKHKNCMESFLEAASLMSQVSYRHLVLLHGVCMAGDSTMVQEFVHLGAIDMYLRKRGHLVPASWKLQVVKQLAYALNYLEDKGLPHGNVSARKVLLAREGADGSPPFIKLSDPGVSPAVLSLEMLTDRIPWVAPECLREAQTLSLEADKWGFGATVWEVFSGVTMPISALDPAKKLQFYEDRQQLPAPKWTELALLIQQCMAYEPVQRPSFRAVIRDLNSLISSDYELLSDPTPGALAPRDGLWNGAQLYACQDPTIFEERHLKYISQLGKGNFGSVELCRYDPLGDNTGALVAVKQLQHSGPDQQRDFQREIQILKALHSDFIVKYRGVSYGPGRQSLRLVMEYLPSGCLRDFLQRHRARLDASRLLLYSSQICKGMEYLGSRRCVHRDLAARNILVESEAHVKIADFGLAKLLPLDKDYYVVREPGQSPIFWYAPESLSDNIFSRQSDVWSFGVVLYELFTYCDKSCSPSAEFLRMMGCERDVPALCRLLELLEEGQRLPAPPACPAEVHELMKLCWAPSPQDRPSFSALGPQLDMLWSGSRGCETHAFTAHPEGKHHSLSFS
Description: Inhibition of JAK3 (unknown origin) at 300 uM measured after 40 mins in presence of ATP by luminescence assay relative to control. In short, it runs like this: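 Kinase reaction (50 μL): 40 mM Tris pH 7.4, 10 mM MgCl2, 0.1 mg/mL BSA, 1 mM DTT, 10 μM ATP, kinase and substrate, with 1% final DMSO. Run 40 min at 30 °C. Residual ATP read by Kinase-Glo Plus luminescence, inversely related to kinase activity.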

Series [2] can be described thus: Half life of the compound in DMSO. In kind it is physicochemical. In a few lines: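 Electrophile (20 μmol) incubated at 37 °C either in pH 7.4 buffer, or in DMSO-d6/D2O (5:1), with or without glutathione. Decay followed by 1H NMR kinetics. First-order rate constant kpseudo-1st taken from ln[electrophile] versus time; t1/2 = 0.693/(60×k), in min.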

The text below walks through data of ChEMBL document CHEMBL5143731, “N-Acylamino Saccharin as an Emerging Cysteine-Directed Covalent Warhead and Its Application in the Identification of Novel FBPase Inhibitors toward Glucose Reduction” (J Med Chem, 2022).

Turning to `O=C(NCc1ccccc1)N1C(=O)c2ccccc2S1(=O)=O`, the inhibition (usually the share of the control response that was lost under treatment) in series [1] is under 50%. Further, the half-life (as a rule, the time in which the quantity being followed falls by half) in series [2] is over 167 h.
